Calls of active or inactive are those of the source. No cut-off for these calls is given here.
Columns and labels:
[1] = Antioxidant activity assessed as ABTS radical cation scavenging activity by measuring trolox equivalents by spectrophotometric analysis; type: functional
Cortical neurone [2] = test: (§1) Neuroprotective activity against fibril amyloid beta (25 to 35)-induced cell death in Sprague-Dawley rat 5 days old neonatal primary cortical neurons assessed as increase in cell viability pretreated for 2 hrs followed by 10 uM fibril amyloid beta (25 to 35) addition measured after 48 hrs by MTT assay; type: functional, cell-based
Outline: (§2)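 Cortical neurons pretreated 2 h with vehicle (0.1% DMSO) or compound at maximum nontoxic concentration. Then exposed at DIV5 to fibrillar Aβ25–35 (10 μM, 48 h) or at DIV10 to glutamate (30 μM, 24 h). MTT 0.5 mg/mL for 1 h, formazan dissolved in DMSO, OD read at 600 nm. Mean ± SD of three independent experiments.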

[3] = Anti-inflammatory activity in Sprague-Dawley rat primary mixed glial cells assessed as inhibition of LPS-induced NO production at 50 uM pretreated for 2 hrs followed by LPS addition measured after 48 hrs by Griess assay (reference value: 100%); type: functional, Primary glial cell; set-up: scale not given: the % may be the effect or the level left
Cortical neurone [4] = test: (§3) Neuroprotective activity against fibril amyloid beta (25 to 35)-induced cell death in Sprague-Dawley rat 5 days old neonatal primary cortical neuron assessed as inhibition of fibril amyloid beta (25 to 35)-induced decrease in MAP2 level at 50 uM pretreated for 2 hrs followed by 10 uM fibril amyloid beta (25 to 35) addition measured after 48 hrs by fluorescein isothiocyanate dye-based immunocytochemistry analysis; type: functional
Outline: (§4)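 Cortical neurons at DIV5 (fibrillar Aβ25–35 10 μM, 48 h) or DIV10 (glutamate 30 μM, 24 h), after 2 h with 50 μM compound. Fixed in 4% paraformaldehyde, permeabilized with Triton X-100, blocked with donkey serum. Stained with anti-MAP2 and anti-tau (1:100, overnight at 4 °C), then FITC and RRX secondaries. Integrated density relative to vehicle. Mean ± SEM, n=3.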

Cortical neurone [5] = test: Neuroprotective activity against glutamate-induced cell death in Sprague-Dawley rat 10 days old neonatal primary cortical neurons assessed as cell death at maximum non toxic concentration pretreated for 2 hrs followed by 30 uM glutamate addition measured after 24 hrs by MTT assay (reference value: 41.22 +/- 3.40%); type: functional
Cortical neurone [6] = test: as §3, with “tau protein” for “MAP2”; type: functional; outline: as §4
Cortical neurone [7] = test: (§5) Neuroprotective activity against glutamate-induced cell death in Sprague-Dawley rat 10 days old neonatal primary cortical neurons assessed as increase in cell viability pretreated for 2 hrs followed by 30 uM glutamate addition measured after 24 hrs by MTT assay; type: functional, cell-based; outline: as §2
Cortical neurone [8] = test: as §1, with “neuron” for “neurons”, “viability at 50 uM” for “viability”, “calcein AM dye-based confocal laser scanning microscopic analysis” for “MTT assay”; type: functional
Outline: (§6)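 Rat pup cortical neurons in Neurobasal/B27, given 5 μM cytosine arabinoside for 1 day. Used at DIV5 for Aβ25–35 fibrils (aged 1 week at 37 °C; 10 μM, 48 h) or DIV10 for glutamate (30 μM, 24 h), after 2 h with 50 μM compound or 0.1% DMSO. Cells loaded with 1 μM calcein AM and ethidium homodimer-1 for 30 min at room temperature, imaged by confocal microscopy. Live-cell count and integrated density expressed relative to vehicle. Mean ± SEM, n=3.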

Cortical neurone [9] = test: as §1, with “day” for “days”, “as” for “as increase in”, “death at maximum non toxic concentration” for “viability”, “assay (reference value: 39.20 +/- 0.88%)” for “assay”; type: functional
Outline: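 Rat cortical neurons from pups, papain-dissociated, cytosine arabinoside (5 μM, 1 day) to remove non-neuronal cells, used at DIV5. Vehicle 0.1% DMSO or compound pretreatment before fAβ25–35 (aged 1 week at 37 °C). Viability by MTT reduction: 0.5 mg/mL for 1 h, formazan dissolved in DMSO, OD600. Mean ± SD of three independent experiments.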

[10] = Anti-inflammatory activity in Sprague-Dawley rat primary mixed glial cells assessed as inhibition of LPS-induced NO production pretreated for 2 hrs followed by LPS addition measured after 48 hrs by Griess assay; type: functional, cell-based; details: Glial cell
Outline: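 Mixed cortical glia kept 3 days in DMEM/F12 with 10% FBS, medium changed, 4 more days, then 9 days in Neurobasal/B27 (16 days total). Cultures activated 2 days after medium refresh with 100 ng/mL LPS for 48 h, with compound at maximum nontoxic concentration. Medium nitrite read by Griess reagent at 540 nm against NaNO2 standard. Mean ± SD, three independent experiments.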

Cytochrome P450 3A4 = Cytochrome P450 3A4 (Homo sapiens, UniProt P08684); test: Inhibition of CYP3A4 in human liver microsomes; type: ADME
Chain of Cytochrome P450 3A4 (P08684 whole entry): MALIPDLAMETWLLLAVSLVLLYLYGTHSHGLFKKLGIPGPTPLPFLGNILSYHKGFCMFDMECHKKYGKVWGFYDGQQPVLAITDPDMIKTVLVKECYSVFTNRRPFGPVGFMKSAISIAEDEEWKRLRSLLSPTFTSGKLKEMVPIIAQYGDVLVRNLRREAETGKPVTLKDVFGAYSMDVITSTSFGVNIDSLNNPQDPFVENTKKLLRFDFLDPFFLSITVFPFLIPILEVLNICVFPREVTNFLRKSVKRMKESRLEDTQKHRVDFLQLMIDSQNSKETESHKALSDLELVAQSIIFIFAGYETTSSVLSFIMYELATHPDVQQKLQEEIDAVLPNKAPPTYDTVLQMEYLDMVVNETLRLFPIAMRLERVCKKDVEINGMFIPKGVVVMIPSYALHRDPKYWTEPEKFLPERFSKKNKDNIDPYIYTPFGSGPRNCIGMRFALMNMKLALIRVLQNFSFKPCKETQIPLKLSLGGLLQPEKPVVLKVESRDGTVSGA

Mus musculus [11] = test: Antialzheimer activity in APPswe/PSEN1dE9 double transgenic C57BL/6J mouse model of Alzheimer's disease assessed as decrease in number of unshredded nestlets at 30 mg/kg/day administered via oral gavage over 60 days by nesting test
Cortical neurone [12] = test: (§7) Neuroprotective activity against glutamate-induced cell death in Sprague-Dawley rat 10 days old neonatal primary cortical neuron assessed as inhibition of glutamate-induced decrease in MAP2 level at 50 uM pretreated for 2 hrs followed by 30 uM glutamate addition measured after 24 hrs by fluorescein isothiocyanate dye-based immunocytochemistry analysis; type: functional; outline: as §4
Cortical neurone [13] = test: as §5, with “neuron” for “neurons”, “viability at 50 uM” for “viability”, “calcein AM dye-based confocal laser scanning microscopic analysis” for “MTT assay”; type: functional; outline: as §6
Cortical neurone [14] = test: as §7, with “tau” for “MAP2”; type: functional; outline: as §4
Mus musculus [15] = test: Antialzheimer activity in APPswe/PSEN1dE9 double transgenic C57BL/6J mouse model of Alzheimer's disease assessed as increase in nesting score at 30 mg/kg/day administered via oral gavage over 60 days by nesting test; type: functional, organism-based
Outline: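 Female APP/PS1 C57BL/6J mice, 5 months old, given compound by oral gavage at 30 mg/kg/day for 60 days. Wild-type siblings received vehicle. Two nestlets (about 5 g) placed in the cage 1 h before the dark cycle. Nest score and unshredded nestlet weight recorded. Mean ± SD per group.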

| SMILES | Activity [1] [mMequiv] | EC50 (Cortical neurone [2]) [µM] | Activity [3] [%] | inhibition (Cortical neurone [4]) | Activity (Cortical neurone [5]) [%] | inhibition (Cortical neurone [6]) | EC50 (Cortical neurone [7]) [µM] | Activity (Cortical neurone [8]) | Activity (Cortical neurone [9]) [%] | EC50 [10] [µM] | IC50 (Cytochrome P450 3A4) [µM] | Activity (Mus musculus [11]) | inhibition (Cortical neurone [12]) | Activity (Cortical neurone [13]) | inhibition (Cortical neurone [14]) | Activity (Mus musculus [15]) |
| --- | --- | --- | --- | --- | --- | --- | --- | --- | --- | --- | --- | --- | --- | --- | --- | --- |
| Oc1ccc(-c2cc3c(Br)ccc(O)c3o2)cc1O | 0.12 | 26.7 | 61.64 | Active | 40.83 | inactive | > 0.5 | Active | 4.11 | > 100 | – | – | – | – | – | – |
| Oc1ccc(-c2cc3cc(Br)cc(O)c3o2)cc1O | 0.06 | 36.5 | 86.85 | Active | 31.45 | inactive | > 50 | Active | 16.95 | > 100 | 23.5 | – | – | – | – | – |
| CCOC(=O)/C=C/c1cc(O)c2oc(-c3cc(O)c(O)c(O)c3)cc2c1 | 0.94 | 53 | 40.35 | – | 24.48 | inactive | 33 | Active | 21.18 | 56.6 | 21.7 | Active | Active | Active | Active | Active |

— ChEMBL document CHEMBL4043092, “Neuroprotective and Antineuroinflammatory Effects of Hydroxyl-Functionalized Stilbenes and 2-Arylbenzo[b]furans” (J Med Chem, 2017)
